Consider six compounds from article PMC9050340 (RSC Advances, 2020).

Converted amounts (≈) assume the structure as drawn.

The conditions of data set [1]: cited from earlier work; for IC50, inhibition of oxidation of DPPH: from P. latifolia leaves. (In general: The DPPH test is a chemical assay of radical scavenging.)
The next data set deals with MDA-MB-231 cells. As to the kind of experiment: Wound-healing scratch. The data set is classed as cell-based, human. As to conditions: MDA-MB-231, 10 μM, HGF-induced, 24 h. The method, boiled down: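 MDA-MB-231 cells grown overnight to confluent monolayers, scratched with a pipette tip, washed twice with PBS, then fresh RPMI. Test compound (10 μM, from 10 mM DMSO stock; DMSO ≤0.1%) added in serum-free defined medium with […] HGF, in triplicate, for 24 h. Cells fixed and Giemsa-stained; wound width imaged at 0 and 24 h. % migration calculated relative to DMSO control.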

Data set [2] in a line: DPPH radical scavenging activity assay. Particulars: 30 min, room temperature, ethanol. Summed up: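 Test compound in absolute ethanol (2–100 μg mL−1; 40 μg mL−1 for screening), 1 mL mixed with 2 mL of freshly prepared DPPH (20 μg mL−1 in absolute ethanol). Incubated 30 min at room temperature in the dark, then absorbance read at 517 nm against an absolute ethanol blank. Ascorbic acid as positive control. % scavenging from blank versus sample absorbance; IC50 by nonlinear regression.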

The next data set deals with MCF-7. The experiment in a line: MTT antiproliferative. As to conditions: Homo sapiens, MCF7, read-out: Cytotoxicity (IC50 μM) MCF-7. The data set is classed as cell-based.
The nature of the next data set: MTT antiproliferative. As to conditions: human, MCF-10A cells (normal breast cell line). The data set is classed as cell-based.

For orientation: IC50 means the point on the concentration scale where inhibition reaches its midpoint.

Regarding `O=C1C[C@@H](c2ccc(O)cc2)Oc2cc(O)cc(O)c21` [naringenin], the “IC50, inhibition of oxidation of DPPH” value in data set [1] is 16.0 µg/mL.
On to `CC1(C)CC[C@]2(C(=O)O)CC[C@]3(C)C(=CC[C@@H]4[C@@]5(C)CC[C@H](O)C(C)(C)[C@@H]5CC[C@]43C)[C@@H]2C1` [Compound 10, oleanolic acid], for which the “cell migration inhibition in wound-healing assay” value in the data set on MDA-MB-231 cells is listed as “suppressed”.
Turning to `O=C1O[C@H]([C@@H](O)CO)C(O)=C1O` [L-ascorbic acid, reference compound], the “IC50, DPPH radical scavenging” value in data set [2] was found to be 10 ± 0.3 µg/mL (≈ 56.8 µM).
For the compound `COc1cc(C2Oc3c(OC)cc(C=CC=O)cc3C(O)C2O)ccc1O` (centres unmarked) [4′-hydroxy-8,3′-dimethoxy-6-acroleinylflavan-3,4-diol], the “IC50, inhibition of oxidation of DPPH” value in data set [1] was 22.5 µg/mL.
On to `CC(CO)c1cc2c(c(O)c1O)C1=CC(=O)CC(C)(C)C1(C)C=C2` (centres unmarked) [11,12,16-trihydroxy-2-oxo-5-methyl-10-demethyl-abieta-1,[10] and 6,8,11,13-pentene], for which the “IC50 towards DPPH assay” value in data set [1] (from P. serratifolia) was 20.4 ± 1.3 µg/mL (≈ 62.1 µM).
In the case of `C[C@@H]1O[C@@H](O[C@@H]2[C@@H](O)[C@H](OCCc3ccc(O)c(O)c3)O[C@H](CO)[C@H]2OC(=O)/C=C/c2ccc(O)c(O)c2)[C@H](O)[C@H](O)[C@H]1O` [Compound 5, verbascoside], the concentration for half-maximal inhibition (IC50) in the data set on MCF-7 came to 10.5 ± 0.52 µM. In addition, it took 13.9 ± 0.69 µM to reach half-maximal inhibition in “MTT antiproliferative” (IC50 at 48 h). Further, the “IC50, DPPH radical scavenging” value in data set [2] turned out to be 17.50 ± 1.3 µg/mL (≈ 28 µM).
